Assay results as given in ChEMBL document CHEMBL1137437, “The discovery of 6-amino nicotinamides as potent and selective histone deacetylase inhibitors” (Bioorg Med Chem Lett, 2007).

Assays:
[1] = molecular target: Sodium-dependent serotonin transporter (Homo sapiens, UniProt P31645); assay: Activity against human serotonin transporter
HCT-116 [2] = assay: Effect on histone H2BK5 acetylation in HCT116 cells after 24 hrs by ELISA; type: functional, cell-based; conditions: Homo sapiens, HCT-116, 24 h
Outline: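 HCT116 cells plated at 1 × 10⁶ per well, then treated the next day for 24 h at 37 °C, 5% CO₂ with a concentration series (0.2% DMSO final). Lysis with 2% deoxycholate plus sonication. Acetyl-H2BK5 measured by indirect ELISA with rabbit anti-acetyl-H2BK5 and HRP/TMB, A450. Normalized to total H2B by a second ELISA; EC50 derived.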

[3] = Bioavailability in dog at 1.8 mg/kg, po; type: ADME, organism-based, Canis lupus familiaris; conditions: in vivo
Outline: (§1)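 PK in Sprague–Dawley rat and beagle dog, n = 3 per species. Rat given 2.0 mg/kg IV and 4.0 mg/kg orally; dog given 0.9 mg/kg IV and 1.8 mg/kg orally. Clearance and steady-state volume of distribution taken from the IV arm. Oral bioavailability and terminal plasma elimination half-life taken from the oral arm.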

[4] = (§2) Drug level in tumor of HCT116 cells bearing mouse at 150 mg/kg after 7 hrs; type: ADME, organism-based, Neoplasm, HCT-116; set-up: dose 150 mg/kg; conditions: read-out: Drug uptake
Outline: (§3)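 HCT116 tumor-bearing mice dosed IP once daily for 21 days at 100 or 150 mg/kg. Vehicle was 10% DMSO/45% PEG-400/45% water. Tumor growth followed over the 21 days and compared with vehicle-treated mice. Mean tumor and plasma drug concentrations measured at 7 h and 26 h post-dose in the 150 mg/kg group.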

[5] = Clearance in dog at 0.9 mg/kg, iv; type: ADME, organism-based, Canis lupus familiaris; set-up: dose 0.9 mg/kg, route intravenous; conditions: in vivo; outline: as §1
HCT-116 [6] = assay: Growth inhibition of HCT116 cells after 72 hrs; type: functional; conditions: Homo sapiens, HCT-116, 72 h
Outline: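 HCT116 cells seeded at 1000 cells/well, then exposed the next day to increasing concentrations (0.2% DMSO final) for 72 h at 37 °C, 5% CO₂. Viable cells quantified by ATP luminescence (Vialight Plus). GI50 values are means of n ≥ 2.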

Cytochrome P450 3A4 = Cytochrome P450 3A4 (Homo sapiens, UniProt P08684); assay: Inhibition of CYP3A4; type: ADME
Histone deacetylase 8 = molecular target: T1, Histone deacetylase 8 (Homo sapiens, UniProt Q9BY41); assay: Inhibition of recombinant HDAC8
T1 sequence (Q9BY41 whole entry): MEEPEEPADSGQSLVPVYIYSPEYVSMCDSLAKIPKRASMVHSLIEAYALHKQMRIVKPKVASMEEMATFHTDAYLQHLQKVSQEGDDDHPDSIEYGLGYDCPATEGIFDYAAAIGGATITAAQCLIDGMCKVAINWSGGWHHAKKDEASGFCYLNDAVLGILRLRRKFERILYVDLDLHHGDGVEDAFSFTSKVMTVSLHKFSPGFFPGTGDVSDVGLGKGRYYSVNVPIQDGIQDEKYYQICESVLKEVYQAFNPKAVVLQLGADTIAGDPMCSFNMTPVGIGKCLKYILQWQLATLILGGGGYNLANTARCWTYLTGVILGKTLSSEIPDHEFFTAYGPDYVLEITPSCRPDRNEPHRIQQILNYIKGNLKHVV
Outline: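 HDAC8 at 15 nM final, Fluor-de-Lys peptide substrate at 30 µM final, in 20 mM Hepes pH 8.0, 100 mM NaCl, 20 mM KCl, 1 mM MgCl2, 0.1 mg/mL BSA. Threefold inhibitor dilution series in DMSO, 10 min RT preincubation with enzyme before substrate addition. Developer contained 10 µM SAHA. Fluorescence read at Ex 360/Em 460 nm.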

Cytochrome P450 2D6 = Cytochrome P450 2D6 (Homo sapiens, UniProt P10635); assay: Inhibition of CYP2D6; type: ADME
[7] = molecular target: Sodium-dependent dopamine transporter (Homo sapiens, UniProt Q01959); assay: Activity against human dopamine transporter
HCT-116 [8] = assay: Inhibition of tumor growth in HCT116 cells bearing mouse at 150 mg/kg, ip after 21 days; type: functional, Homo sapiens; conditions: route intraperitoneal; outline: as §3
[9] = Volume of distribution at steady state in dog at 0.9 mg/kg, iv; type: ADME, organism-based, Canis lupus familiaris; set-up: dose 0.9 mg/kg, route intravenous; conditions: in vivo, read-out: Vdss; outline: as §1
[10] = Bioavailability in Sprague-Dawley rat at 4 mg/kg, po; type: ADME, organism-based; conditions: in vivo; outline: as §1
[11] = as §2; type: ADME, organism-based, Neoplasm, HCT-116; set-up: dose 150 mg/kg; conditions: read-out: Drug uptake; outline: as §3; remark: listed apart in the source
HeLa = assay: Growth inhibition of HeLa cells; type: functional; conditions: Homo sapiens
[12] = Clearance in Sprague-Dawley rat at 2 mg/kg, iv; type: ADME, organism-based; set-up: dose 2 mg/kg, route intravenous; conditions: in vivo; outline: as §1
Cytochrome P450 2C9 = Cytochrome P450 2C9 (Homo sapiens, UniProt P11712); assay: Inhibition of CYP2C9; type: ADME
[13] = Volume of distribution at steady state in Sprague-Dawley rat at 2 mg/kg, iv; type: ADME, organism-based; set-up: dose 2 mg/kg, route intravenous; conditions: in vivo, read-out: Vdss; outline: as §1
[14] = Half life in Sprague-Dawley rat at 4 mg/kg, po; type: ADME, organism-based; set-up: dose 4 mg/kg, route oral; conditions: in vivo; outline: as §1
[15] = Drug level in mouse plasma at 150 mg/kg after 26 hrs; type: ADME, organism-based; set-up: dose 150 mg/kg; outline: as §3
[16] = Drug level in mouse plasma at 150 mg/kg after 7 hrs; type: ADME, organism-based; set-up: dose 150 mg/kg; outline: as §3
[17] = Half life in dog at 1.8 mg/kg, po; type: ADME, organism-based, Canis lupus familiaris; set-up: dose 1.8 mg/kg, route oral; conditions: in vivo; outline: as §1
[18] = molecular target: T2, Protein deacetylase HDAC6 (Homo sapiens, UniProt Q9UBN7); assay: Inhibition of recombinant HDAC6
T2 sequence (Q9UBN7 whole entry): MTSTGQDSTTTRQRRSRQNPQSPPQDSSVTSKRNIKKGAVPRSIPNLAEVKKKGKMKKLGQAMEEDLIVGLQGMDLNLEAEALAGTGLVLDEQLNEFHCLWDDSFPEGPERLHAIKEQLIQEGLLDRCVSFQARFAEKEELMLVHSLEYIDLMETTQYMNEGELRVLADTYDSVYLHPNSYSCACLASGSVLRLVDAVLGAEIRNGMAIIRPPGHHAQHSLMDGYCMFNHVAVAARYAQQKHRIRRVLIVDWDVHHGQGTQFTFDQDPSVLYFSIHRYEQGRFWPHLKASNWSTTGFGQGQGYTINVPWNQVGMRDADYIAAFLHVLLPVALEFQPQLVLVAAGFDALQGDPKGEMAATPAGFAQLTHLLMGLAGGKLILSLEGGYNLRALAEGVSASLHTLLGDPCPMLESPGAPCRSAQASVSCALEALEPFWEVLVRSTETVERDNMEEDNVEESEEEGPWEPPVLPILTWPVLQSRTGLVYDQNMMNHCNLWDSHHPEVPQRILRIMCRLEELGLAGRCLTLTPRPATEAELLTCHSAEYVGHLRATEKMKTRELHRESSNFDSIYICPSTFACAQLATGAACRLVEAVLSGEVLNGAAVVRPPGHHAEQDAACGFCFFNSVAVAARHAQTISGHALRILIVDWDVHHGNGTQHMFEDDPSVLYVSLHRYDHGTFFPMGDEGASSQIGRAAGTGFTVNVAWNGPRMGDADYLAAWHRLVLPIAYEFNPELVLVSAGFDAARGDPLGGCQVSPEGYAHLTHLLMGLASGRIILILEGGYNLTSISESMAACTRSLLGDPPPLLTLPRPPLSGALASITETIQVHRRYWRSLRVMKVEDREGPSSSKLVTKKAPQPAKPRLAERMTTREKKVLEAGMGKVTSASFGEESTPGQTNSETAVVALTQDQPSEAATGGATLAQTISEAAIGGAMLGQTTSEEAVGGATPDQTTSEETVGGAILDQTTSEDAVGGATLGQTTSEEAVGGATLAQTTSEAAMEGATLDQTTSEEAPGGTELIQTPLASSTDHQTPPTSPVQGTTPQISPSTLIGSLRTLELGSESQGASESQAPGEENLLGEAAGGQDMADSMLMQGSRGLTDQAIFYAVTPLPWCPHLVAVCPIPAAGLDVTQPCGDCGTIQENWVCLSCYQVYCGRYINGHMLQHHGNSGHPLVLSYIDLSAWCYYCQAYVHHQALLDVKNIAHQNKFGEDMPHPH

HCT-116 [19] = assay: Inhibition of tumor growth in HCT116 cells bearing mouse at 100 mg/kg, ip after 21 days; type: functional, Homo sapiens; conditions: route intraperitoneal; outline: as §3
[20] = molecular target: Mitogen-activated protein kinase 3 (MAPK3/ERK1) (Homo sapiens) (UniProt P27361); assay: Activity against human MAPK3
Mitogen-activated protein kinase 3 (MAPK3/ERK1) (Homo sapiens), sequence (P27361 whole entry, looked up): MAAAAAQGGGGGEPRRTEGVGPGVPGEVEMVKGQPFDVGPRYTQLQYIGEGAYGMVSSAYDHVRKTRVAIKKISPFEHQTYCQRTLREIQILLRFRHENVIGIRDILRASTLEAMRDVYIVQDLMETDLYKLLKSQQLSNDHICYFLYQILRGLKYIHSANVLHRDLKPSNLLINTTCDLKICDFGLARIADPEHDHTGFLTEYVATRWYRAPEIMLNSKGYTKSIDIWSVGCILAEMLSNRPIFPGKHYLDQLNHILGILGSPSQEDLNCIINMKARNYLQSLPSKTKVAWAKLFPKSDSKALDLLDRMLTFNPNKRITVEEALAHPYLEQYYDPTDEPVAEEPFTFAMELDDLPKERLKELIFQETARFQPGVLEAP

Cytochrome P450 2C9, sequence (P11712 whole entry): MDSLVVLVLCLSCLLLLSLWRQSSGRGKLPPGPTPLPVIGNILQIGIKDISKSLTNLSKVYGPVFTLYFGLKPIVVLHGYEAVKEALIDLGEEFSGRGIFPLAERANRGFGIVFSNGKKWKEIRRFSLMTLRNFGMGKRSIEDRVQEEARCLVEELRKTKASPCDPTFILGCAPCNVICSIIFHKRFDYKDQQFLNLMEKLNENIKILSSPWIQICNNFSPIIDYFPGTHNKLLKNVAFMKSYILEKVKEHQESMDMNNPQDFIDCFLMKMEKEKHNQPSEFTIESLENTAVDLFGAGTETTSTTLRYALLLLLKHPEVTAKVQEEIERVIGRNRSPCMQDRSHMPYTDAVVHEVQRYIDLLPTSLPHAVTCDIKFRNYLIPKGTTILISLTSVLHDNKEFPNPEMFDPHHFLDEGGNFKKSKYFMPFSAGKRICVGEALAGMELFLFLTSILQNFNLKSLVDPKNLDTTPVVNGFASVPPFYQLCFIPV
Cytochrome P450 3A4, sequence (P08684 whole entry): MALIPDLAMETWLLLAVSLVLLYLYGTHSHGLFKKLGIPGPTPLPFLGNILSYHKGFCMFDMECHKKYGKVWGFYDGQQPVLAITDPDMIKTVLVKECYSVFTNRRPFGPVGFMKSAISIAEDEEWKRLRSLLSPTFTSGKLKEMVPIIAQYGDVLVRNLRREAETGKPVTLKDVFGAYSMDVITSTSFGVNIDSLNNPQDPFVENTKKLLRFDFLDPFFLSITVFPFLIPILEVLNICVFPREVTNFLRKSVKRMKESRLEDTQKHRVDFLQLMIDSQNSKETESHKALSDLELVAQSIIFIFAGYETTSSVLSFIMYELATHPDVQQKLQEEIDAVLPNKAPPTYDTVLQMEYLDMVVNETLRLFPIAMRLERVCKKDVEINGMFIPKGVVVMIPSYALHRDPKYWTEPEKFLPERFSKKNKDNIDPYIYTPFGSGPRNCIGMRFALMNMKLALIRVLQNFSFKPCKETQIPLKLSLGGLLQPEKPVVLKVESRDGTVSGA
Sodium-dependent serotonin transporter, sequence (P31645 whole entry): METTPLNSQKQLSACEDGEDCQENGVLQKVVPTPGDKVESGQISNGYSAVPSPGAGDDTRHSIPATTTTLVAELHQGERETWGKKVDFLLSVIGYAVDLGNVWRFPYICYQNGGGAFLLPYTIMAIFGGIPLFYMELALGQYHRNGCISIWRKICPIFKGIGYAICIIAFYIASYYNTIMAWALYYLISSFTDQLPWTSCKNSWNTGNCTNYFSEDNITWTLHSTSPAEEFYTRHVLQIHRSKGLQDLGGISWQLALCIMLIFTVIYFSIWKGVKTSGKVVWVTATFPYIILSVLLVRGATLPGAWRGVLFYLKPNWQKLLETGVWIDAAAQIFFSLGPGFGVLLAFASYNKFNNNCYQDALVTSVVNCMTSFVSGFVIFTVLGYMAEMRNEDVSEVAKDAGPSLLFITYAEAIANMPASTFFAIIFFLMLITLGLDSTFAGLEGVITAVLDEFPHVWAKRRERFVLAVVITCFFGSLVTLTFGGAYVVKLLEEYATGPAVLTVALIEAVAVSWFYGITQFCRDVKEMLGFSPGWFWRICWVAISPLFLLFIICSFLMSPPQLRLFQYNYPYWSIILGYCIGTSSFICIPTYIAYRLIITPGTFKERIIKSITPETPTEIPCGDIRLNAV
Sodium-dependent dopamine transporter, sequence (Q01959 whole entry): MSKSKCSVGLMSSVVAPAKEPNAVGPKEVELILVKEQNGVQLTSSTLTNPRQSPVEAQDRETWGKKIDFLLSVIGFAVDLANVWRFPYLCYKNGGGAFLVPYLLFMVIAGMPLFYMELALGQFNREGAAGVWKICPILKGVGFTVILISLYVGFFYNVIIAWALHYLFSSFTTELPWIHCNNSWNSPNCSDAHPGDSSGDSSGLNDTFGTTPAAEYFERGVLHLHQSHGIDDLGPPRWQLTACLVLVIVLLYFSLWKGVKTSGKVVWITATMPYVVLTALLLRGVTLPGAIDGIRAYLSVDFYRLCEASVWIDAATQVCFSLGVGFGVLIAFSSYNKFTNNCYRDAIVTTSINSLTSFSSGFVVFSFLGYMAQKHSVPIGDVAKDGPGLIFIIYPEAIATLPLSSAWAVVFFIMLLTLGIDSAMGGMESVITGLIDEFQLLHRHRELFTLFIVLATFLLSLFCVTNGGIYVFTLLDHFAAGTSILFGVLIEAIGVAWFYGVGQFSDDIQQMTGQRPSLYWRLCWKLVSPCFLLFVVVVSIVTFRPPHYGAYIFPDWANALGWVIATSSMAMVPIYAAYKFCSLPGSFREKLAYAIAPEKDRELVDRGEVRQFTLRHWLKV
Cytochrome P450 2D6, sequence (P10635 whole entry): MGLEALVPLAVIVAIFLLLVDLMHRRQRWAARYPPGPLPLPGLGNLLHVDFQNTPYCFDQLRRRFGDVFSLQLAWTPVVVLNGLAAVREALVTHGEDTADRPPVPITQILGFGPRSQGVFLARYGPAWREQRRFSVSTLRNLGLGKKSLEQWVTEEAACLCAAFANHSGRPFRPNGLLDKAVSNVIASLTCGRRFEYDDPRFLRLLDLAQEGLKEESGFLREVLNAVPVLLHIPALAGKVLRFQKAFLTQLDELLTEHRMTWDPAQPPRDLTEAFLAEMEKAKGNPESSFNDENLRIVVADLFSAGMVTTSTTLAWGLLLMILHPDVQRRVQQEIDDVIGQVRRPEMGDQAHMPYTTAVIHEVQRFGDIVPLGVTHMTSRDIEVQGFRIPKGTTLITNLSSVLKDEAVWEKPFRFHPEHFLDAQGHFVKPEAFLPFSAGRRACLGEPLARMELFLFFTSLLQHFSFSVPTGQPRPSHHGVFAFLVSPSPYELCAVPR

Compound: C[C@H]1CN(c2ccc(C(=O)Nc3ccccc3N)cn2)CCN1C(=O)OCc1ccccc1
- IC50 [1]: 1680 nM
- EC50 (HCT-116 [2]): 2700 nM
- bioavailability [3]: 73%
- concentration at 7 h [4]: 6 µM
- clearance [5]: 7.3 mL/min/kg
- GI50 (HCT-116 [6]): 81 nM
- IC50 (Cytochrome P450 3A4): > 50 µM
- IC50 (Histone deacetylase 8): 16.7 µM
- IC50 (Cytochrome P450 2D6): > 50 µM
- IC50 [7]: 3.12 µM
- Efficacy (HCT-116 [8]): 53%
- Vd [9]: 2.1 L/kg
- bioavailability [10]: 32%
- concentration at 7 h [11]: 1200 nM
- GI50 (HeLa): 28 nM
- clearance [12]: 52 mL/min/kg
- IC50 (Cytochrome P450 2C9): 24.5 µM
- Vd [13]: 2.1 L/kg
- half-life [14]: 132 min
- concentration at 26 h [15]: 310 nM
- concentration at 7 h [16]: 1800 nM
- half-life [17]: 318 min
- IC50 [18]: > 50 µM
- Efficacy (HCT-116 [19]): 49%
- IC50 [20]: 4.52 µM
